Screening results: PubChem BioAssay, several laboratories
In the library only some 2.2% were active in any assay of this set; here they are far more common.
PPC-1+TRAIL kill: compounds killing PPC-1 cancer cells with TRAIL present, primary screen, TRAIL potentiator project, ATPLite luminescence, uHTS; PPC-1 cells + TRAIL, ATPLite viability luminescence; cell killing (% activity), % at 4 µM or 5 µM; actives 0.41% (n = 220,000); AID 1443, 2008;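 active = cell killing above 50% in the first pass at 4 µM, then a duplicate retest at 5 µM averaging 50% or more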;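 note: plate controls were cells with TRAIL plus DMSO for no effect and medium-only wells lacking cells for full effect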
APP 5'UTR act: activators of APP 5'UTR luciferase reporter, primary screen, SH-SY5Y cells; actives 1% (n = 190,000); AID 1276, 2008; SH-SY5Y APP 5'UTR luciferase reporter, luminescence; zero percent = DMSO vehicle wells; activation, % at 2 µM;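 active = activation above a set limit, based on mean plus 3 SD of controls, cut at about 140% in these data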
FLuc inhib CS: firefly luciferase enzyme inhibitors, primary screen, artefact control for luciferase-based inhibitor screens, biochemical, luminescence, ATPLite; Luciferin 4-monooxygenase (Photinus pyralis), P08659; 10 min; inhibition, % at 10 µM; actives 1.5% (n = 200,000);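 active = inhibition above about 50% when tested at 10 µM, limit read from the data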
Target sequence (P08659 whole entry, looked up): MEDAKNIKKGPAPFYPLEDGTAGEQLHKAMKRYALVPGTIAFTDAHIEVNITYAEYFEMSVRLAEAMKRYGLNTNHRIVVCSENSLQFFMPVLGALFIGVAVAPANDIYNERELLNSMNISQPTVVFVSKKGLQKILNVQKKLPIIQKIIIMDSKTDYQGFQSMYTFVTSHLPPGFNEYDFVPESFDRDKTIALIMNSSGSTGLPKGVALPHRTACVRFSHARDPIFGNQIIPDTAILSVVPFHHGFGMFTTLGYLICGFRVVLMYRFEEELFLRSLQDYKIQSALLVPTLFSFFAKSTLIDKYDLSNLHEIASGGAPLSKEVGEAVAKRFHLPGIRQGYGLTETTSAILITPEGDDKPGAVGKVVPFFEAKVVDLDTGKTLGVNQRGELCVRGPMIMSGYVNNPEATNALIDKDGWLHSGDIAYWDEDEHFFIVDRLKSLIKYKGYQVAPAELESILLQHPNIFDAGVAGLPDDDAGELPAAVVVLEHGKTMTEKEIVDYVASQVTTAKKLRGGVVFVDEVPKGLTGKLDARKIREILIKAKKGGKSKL
C8 TRAIL sens: viability loss with TRAIL in NB7+C8 cells, primary screen, TRAIL sensitizer project, cell-based, ATPlite luminescence; inhibition (viability loss, TRAIL sensitization), % at 10 µM; actives 1% (n = 360,000); AID 624354, 2012;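 active = compounds causing at least 50% loss of cell viability in the single-dose screen, relative to plate controls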
FLuc act counter: FLuc activators, initial screening, artefact control for FLuc-dependent activation tests, biochemical, ATPlite luminescence. Luciferin 4-monooxygenase (Photinus pyralis), P08659. ATPlite luciferase biochemical, 10 min; 0 = ATP-free wells, 1 = DMSO control. activation factor at 10 µM. 200,000 tested, under 10 active. AID 1027, 2008;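 active = luciferase activation factor, scaled between plate controls, of at least 2 with compound at 10 µM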
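Material: luciferase plus luciferin reagent, cell-free. Medium: PBS buffer for ATP. Also added: ATP substrate, dispensed from a 10.24 µM working solution in PBS. Doses: test compounds dosed from 2 mM stocks in 100% DMSO. Incubation: 10 min post-reagent at room temperature. Technique: light output (luminescence). Read-out basis: luminescence gain marking luciferase activators.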
NF-kB neuron act: activators of NF-kB expression in neurons, primary screen, cell-based, HTS | fold change at 12.5 µM | AID 1239, 2008 | human neuronal cells, NF-kB reporter expression; hits give high values | actives 1.6% (n = 190,000); in the data active = fold change above about 3.3
Numbers without * were called inactive; nt = no result shown.

SMILES | PPC-1+TRAIL kill | APP 5'UTR act | FLuc inhib CS | C8 TRAIL sens | FLuc act counter | NF-kB neuron act
CC(=O)c1cccc(OC(=O)c2ccc3c(=O)n4c(nc3c2)CCC4)c1 | nt | nt | nt | 0.8 | nt | nt
CCCCNc1c(-c2ccc(SC(C)CC)cc2)nc2ccccn12 (stereo unspecified) | nt | nt | nt | 69.1* | nt | nt
O=C(Nc1ccc(-c2nnn(CC(=O)N3CCN(C(=O)c4ccco4)CC3)n2)cc1)c1ccccc1F | 13.5 | 3.9 | 55.7* | nt | 0.4 | 1.63
COc1ccccc1N=NNc1ccc(S(=O)(=O)NC(C)=O)cc1 | nt | nt | nt | -5.5 | nt | nt
O=c1c(Br)c(Br)cnn1-c1ccccc1 | 33.4 | -95.5 | -4.2 | 96.7* | 1 | 0.23
COc1ccc(N=C2C(=Nc3ccc(OC)cc3)N(c3ccccc3)C(=S)N2C(=O)c2ccc(Cl)cc2)cc1 | 26.7 | 9.8 | 3.5 | 9.7 | 1 | 6.79*
N/C(=N\OC(=O)c1cccc(Br)c1)c1ccncc1 | 14.8 | 38.6 | 38.7 | 1.9 | 0.6 | nt
CCc1ccc(C2=NN(S(C)(=O)=O)C(c3cccs3)C2)cc1 (stereo unspecified) | 20.2 | 182.4* | 17.7 | 10.3 | 0.8 | 8.37*
COc1ccc(N(C(=O)CCl)C(C(=O)NCCc2ccccc2)c2cccs2)cc1Cl (stereo unspecified) | 89.2* | 2.0 | 0.9 | 94.8* | 1 | 0.13
CCc1nnc(NC(=O)c2sc3nc4c(cc3c2N)CCCCCC4)s1 | -0.9 | 12.2 | 10.7 | 11.6 | 0.9 | 1.99
Cc1cc2nc(-c3ccc(SCC(=O)NC(C)C)nc3)[nH]c2cc1C | 30.3 | 56.5 | 50.9* | nt | 0.5 | 1.87
O=C(O)c1cccc(NC(=O)c2ccc(Cl)c(S(=O)(=O)N3CCCCCC3)c2)c1 | 28.3 | 97.9 | 65.4* | 38.3 | 0.3 | 1.9
COc1ccc(OCC2CCNCC2)cc1 | nt | nt | nt | -6.9 | nt | nt
COc1ccccc1C(=O)COC(=O)c1ccc(N(C)C)cc1 | 33.8 | 141.7* | 36.0 | 30.2 | 0.6 | 1.04
CCCCCc1ccc2cc(C#N)ccc2n1 | nt | nt | nt | -6.8 | nt | nt
O=c1c(Br)c(N2CCCCC2)cnn1-c1ccccc1 | 21.1 | 166.5* | 42.0 | 12.3 | 0.6 | 3.92*
Cc1c(C(=O)N2CCCCC2)c(S(=O)(=O)N(C)Cc2ccccc2)c(C)n1C | nt | nt | nt | 4.3 | nt | nt
Cc1ccc(OC(=O)c2cccc([N+](=O)[O-])c2)c(-n2nc3ccccc3n2)c1 | -0.1 | 115.4 | -8.1 | 8.2 | 1.1 | 1.2
CCC(CC)C(=O)Nc1ccc(C(=O)Nc2cc(C)on2)cc1 | 16.0 | 16.1 | 1.3 | 1.0 | 1 | 1.09
CCOC(=O)c1cc2c(C)n(-c3ccc(C)cc3)c(C)c2ccc1=O | -4.2 | 114.9 | 84.3* | 58.7* | 0.2 | 1.43
CCOC(=O)c1ccccc1NC(=O)/C=C/C(=O)O | -1.5 | 4.8 | -0.3 | -1.9 | 1 | 1.12
Cc1cccc(NC(=O)c2cc3ccccc3o2)c1 | 35.6 | 177.8* | 66.1* | 43.6 | 0.3 | 6.7*
O=C(NCCc1ccccn1)c1cc(-c2ccccc2Cl)nc2ccccc12 | 22.0 | 19.0 | -2.9 | -5.3 | 1 | 0.71
CCOC(=O)CSc1nc2ccc(C)cc2cc1C#N | 21.8 | nt | -1.9 | 1.6 | 1 | 4.28*
O=[N+]([O-])c1cccc(COc2cccc(CN3CCCCC3)c2)c1 | nt | nt | nt | -19.6 | nt | nt
SMILES | PPC-1+TRAIL kill | APP 5'UTR act | FLuc inhib CS | C8 TRAIL sens | FLuc act counter | NF-kB neuron act
Cc1ccc(C(=O)Nc2ncc([N+](=O)[O-])s2)cc1 | nt | nt | nt | 77.4* | nt | nt
C#CCSc1nnc(-c2sc(-c3ccccc3)nc2C)n1C | -3.7 | 11.2 | -0.6 | 80.5* | 1 | 1.13
Cc1ccc(-c2cc(-c3ccccc3)nc(N/N=C/c3cccnc3)n2)cc1 | nt | 28.2 | nt | 17.2 | nt | nt
Cc1ccc(C(=O)n2nnc3ccccc32)cc1 | nt | 4.9 | nt | nt | nt | nt
COc1ccccc1/C=C/C(=O)OCC(=O)Nc1ccc2c(c1)OCCO2 | nt | nt | nt | -17.0 | nt | nt
CC(C)(C)C(=O)Nc1ccc2oc(-c3cc(F)c(F)cc3Cl)nc2c1 | 7.8 | 111.6 | 22.1 | 14.7 | 0.8 | 4.26*
